Test results taken from PubChem BioAssay AID602317 (Southern Research Specialized Biocontainment Screening …, 2012).
Records with an inconclusive call do not appear. Activity calls are given as the source filed them.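 The calls were made as follows: active = viability under 80% at one or more tested concentrations, read as toxic; inconclusive = replicate runs disagree on whether the viability cutoff is met; inactive = viability stays at 80% or higher at every dose.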

Experiments:
[1] = tested on: Vero E6 viability, CellTiter-Glo luminescence, 72 h; test: viability loss in Vero E6 cells – cell-based, set 3, cytotoxicity control for PfM17LAP inhibitor project, dose response (AID 602317)
Procedure, shortened: (§1)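 Technique – CellTiter-Glo luminescence · Assay system – Vero E6 cells · Doses – 10-point compound series in 2-fold dilution steps · Measure – % viability vs DMSO wells, CC50 from bounded 4-parameter fit · Schedule – 72 h compound exposure at 37 °C, 5% CO2 · Control set – DMSO vehicle-treated wells as negative (full viability) control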

[2] = as above; conditions: Vero E6 viability, CellTiter-Glo luminescence, 72 h; at 50 µM (top of the series)
Procedure, shortened: as §1

Compound | CC50 [1] | viability [2]
CCCCOc1ccc(C(C)C(=O)NO)cc1 (stereo unspecified) | 40.8 µM | –
COc1ccc(CCN(C)c2ccnc3ccccc23)cc1OC | – | 84.9% (inactive)
CCCCOc1ccc(C(C)(C)C(=O)O)cc1 | – | 98.2% (inactive)
CCCOc1ccc(CC(=O)NO)cc1 | – | 91.5% (inactive)
O=C(NCc1ccc2c(c1)OCO2)C1CCN(S(=O)(=O)c2ccc(Br)s2)CC1 | – | 95.4% (inactive)
CCCCOc1ccc(CCC(=O)NO)cc1 | 34.1 µM | –
CN(O)C(=O)Cc1ccc(OCc2ccccc2)cc1 | 32.5 µM | –
CCCOc1ccc(CC(=O)O)cc1 | – | 81.1% (inactive)
CCCCOc1ccc(CC(=O)O)cc1 | – | 95.5% (inactive)
CCC(C)Oc1ccc(CC(=O)OC)cc1 (stereo unspecified) | – | 93% (inactive)
Oc1ccc(CCNc2ccnc3ccccc23)cc1O | – | 95.5% (inactive)
CCCCCCCCCC(=O)NO | 31 µM | –
COc1ccc(CCNc2c3ccccc3nc3ccccc23)cc1OC | 17.9 µM | –
Oc1ccc(CCNC(c2ccccc2)c2ccccc2)cc1O | 38.7 µM | –
COc1ccc(CCNC(c2ccccc2)c2ccccc2)cc1OC | 45.8 µM | –
CCCCOc1ccc(CN(O)C(=O)c2ccccc2)cc1 | 20.9 µM | –
CCCCOc1ccc(C(C)(C)C(=O)NO)cc1 | – | 81.2% (inactive)
CCCCOc1ccc(CNc2c(N(C)O)c(=O)c2=O)cc1 | – | 91% (inactive)
COc1ccc(CC(=O)NO)cc1 | – | 102% (inactive)
COC(=O)Cc1ccc(OCCN(C)C)cc1 | – | 98.9% (inactive)
CCCCOc1ccc(C(C)C(=O)O)cc1 (stereo unspecified) | – | 90.8% (inactive)
CN(C)CCOc1ccc(CC(=O)O)cc1 | – | 98.8% (inactive)
O=C(NCc1ccc(Cl)cc1)C1CCN(S(=O)(=O)c2ccc(Br)s2)CC1 | 21.8 µM | –

Compound | CC50 [1] | viability [2]
O=C(Cc1ccc(Oc2ccccc2)cc1)NO | 45 µM | –
CC[C@H](C)[C@H](NS(=O)(=O)c1ccc(Br)s1)C(=O)NCc1ccc(Cl)cc1 | 46.4 µM | –
CN1CCN(CCc2ccc(O)c(O)c2)CC1 | – | 102% (inactive)
CC(C)(C(=O)NO)c1ccccc1 | – | 104% (inactive)
CCCCOc1cccc(CC(=O)OC)c1 | – | 99.7% (inactive)
Oc1ccc(-c2csc(Nc3ncccn3)n2)cc1O | – | 87.7% (inactive)
COc1ccc(CCCN2CCN(C)CC2)cc1OC | – | 99.5% (inactive)
CCCCOc1ccc(CNc2c(N(O)Cc3ccccc3)c(=O)c2=O)cc1 | – | 95.5% (inactive)
CC[C@H](C)[C@H](NC(=O)c1ccc(C(C)(C)C)cc1)C(=O)NCc1ccc2c(c1)OCO2 | 38.2 µM | –
Oc1ccc(CCNc2c3ccccc3nc3ccccc23)cc1O | 45.4 µM | –
CCCOc1ccc(CC(=O)OC)cc1 | – | 100% (inactive)
COc1ccc(CCN(C)c2c3ccccc3nc3ccccc23)cc1OC | 40.8 µM | –
O=C(NO)c1cccc2ccccc12 | – | 84.7% (inactive)
CCCCOc1ccc(C(C)C(=O)OC)cc1 (stereo unspecified) | – | 97.4% (inactive)
CCOc1ccc(CC(=O)NO)cc1 | – | 96.8% (inactive)
CN1CCN(CCCc2ccc(O)c(O)c2)CC1 | – | 96% (inactive)
Cc1ccc(CC(=O)NO)cc1 | – | 104% (inactive)
CCCCOc1ccc(CC(=O)N(C)O)cc1 | 44.6 µM | –
COC(=O)Cc1ccc(OCC(C)C)cc1 | – | 109% (inactive)
CCc1ccc(NC(=O)Cc2nc(-c3ccc(O)c(O)c3)cs2)cc1 | 42.2 µM | –
CN1CCN(c2nc(-c3ccc(O)c(O)c3)cs2)CC1 | – | 97.9% (inactive)
CC[C@H](C)[C@H](NS(=O)(=O)c1ccc(Br)s1)C(=O)NCc1ccc2c(c1)OCO2 | – | 107% (inactive)
O=C(Cc1ccc(OCc2ccccc2)cc1)NO | 48.5 µM | –
